TRPC6 act: activates the mouse TRPC6 cation channel | B-score at 10 µM | Q61143 | AID 2550 | HEK293-TRPC6 membrane potential dye fluorescence; hits give high values | 310,000 tested, 0.13% active;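 active means B-score of the integrated fluorescence ratio above library mean plus 3 SD, and starting fluorescence ratio within library mean plus 5 SD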;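 further: higher score means more depolarization so channel activation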
TRPC4 inh: blocks the mouse TRPC4 cation channel; 300,000 tested, 0.39% active; HEK293 TRPC4beta/mu-opioid, DAMGO-evoked Fluo4 calcium flux; hits give low values; AID 2247; B-score at 10 µM;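 active means B-score over 3 SD under the library average, no early fluorescence shift, positive overall ratio signal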
Target sequence (Q9QUQ5 whole entry, looked up): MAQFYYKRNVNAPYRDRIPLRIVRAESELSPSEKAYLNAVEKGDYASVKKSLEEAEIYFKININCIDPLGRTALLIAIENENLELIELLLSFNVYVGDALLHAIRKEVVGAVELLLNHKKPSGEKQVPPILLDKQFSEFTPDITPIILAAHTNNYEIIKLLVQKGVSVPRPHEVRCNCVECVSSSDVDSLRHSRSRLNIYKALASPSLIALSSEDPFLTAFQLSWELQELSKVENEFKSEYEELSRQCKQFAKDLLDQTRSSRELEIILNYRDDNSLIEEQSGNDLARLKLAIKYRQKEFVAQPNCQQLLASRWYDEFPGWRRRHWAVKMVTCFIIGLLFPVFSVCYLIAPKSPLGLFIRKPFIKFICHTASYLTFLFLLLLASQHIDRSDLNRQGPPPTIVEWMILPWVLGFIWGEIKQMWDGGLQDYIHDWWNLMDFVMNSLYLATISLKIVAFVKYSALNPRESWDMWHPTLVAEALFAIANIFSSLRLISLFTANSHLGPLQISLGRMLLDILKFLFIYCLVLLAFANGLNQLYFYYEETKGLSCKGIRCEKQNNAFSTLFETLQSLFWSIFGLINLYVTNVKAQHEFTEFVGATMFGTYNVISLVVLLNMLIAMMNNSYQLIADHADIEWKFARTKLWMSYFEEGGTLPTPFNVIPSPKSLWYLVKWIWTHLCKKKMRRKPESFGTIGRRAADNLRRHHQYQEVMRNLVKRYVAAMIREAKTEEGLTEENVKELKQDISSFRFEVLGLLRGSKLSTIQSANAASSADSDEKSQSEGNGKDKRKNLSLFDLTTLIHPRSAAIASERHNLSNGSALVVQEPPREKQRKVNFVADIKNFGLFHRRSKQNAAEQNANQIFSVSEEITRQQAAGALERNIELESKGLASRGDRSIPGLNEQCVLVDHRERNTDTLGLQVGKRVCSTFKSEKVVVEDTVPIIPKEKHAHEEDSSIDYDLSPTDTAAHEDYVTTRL
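Signal: kinetic Fluo4 fluorescence imaging of calcium influx. Material: stable TRPC4beta/mu-opioid receptor HEK293 cells. Probe or stimulus: DAMGO in two steps, submaximal then maximal.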
TRPC4 act: activators of mouse TRPC4 channel | Q9QUQ5 | HEK293 TRPC4beta/mu-opioid, Fluo4 calcium fluorescence; hits give high values | B-score at 10 µM | 310,000 tested, 0.49% active | AID 2237;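 active means B-score above 5 SD of library B-scores, and initial fluorescence ratio not above library mean plus 5 SD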;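 further: positive B-score marks a calcium rise read as TRPC4 activation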
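System: HEK293 cells stably co-expressing mouse TRPC4beta and mu-opioid receptor; Schedule: Fluo4 dye loading 45 min at room temperature, 110 s recording; Detection: Fluo4 fluorescence, kinetic; Evaluation: B-scored integrated calcium fluorescence ratio; Controls: buffer (low) and maximal DAMGO (high).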
TRPC6 inhibitor: mouse TRPC6 channel inhibition; 310,000 tested, 1.1% active; Q61143; B-score at 10 µM; HEK293-TRPC6, membrane potential dye, ACh-evoked depolarization; hits give low values;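 active means B-score under library mean minus 3 SD, initial fluorescence not abnormally high, positive integrated signal ratio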;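 further: B-score derived from integrated fluorescence ratio over the kinetic read; more negative B-score means stronger inhibition of depolarization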
TRPC4 potent: allosterically enhances the mouse TRPC4 cation channel. Q9QUQ5. HEK293 TRPC4beta/mu-opioid, DAMGO EC20, Fluo-4 Ca2+ flux; hits give high values. B-score at 10 µM. 310,000 tested, 0.42% active;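 active means B-score of calcium response area above 5 SD of library B-scores, with initial fluorescence ratio within 5 SD of library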;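 further: B-score of integrated fluorescence ratio over time as area under calcium response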
TRPC4 sel inh 2: mouse TRPC4 off-target activity of TRPC6 inhibitors, second screen | shares compounds with TRPC6 inhibitor | HEK293 TRPC4/MOR, membrane potential dye fluorescence; channel activated by saturating DAMGO dose | inhibition, % at 10 µM | 920 tested, 42% active;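 active means compounds whose fluorescence signal differed from control wells by over 3 SD, either direction, in both duplicate plates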
TRPC4 spec: mouse TRPC4 off-target activity of TRPC6 inhibitors; shares compounds with TRPC6 inhibitor; HEK293 TRPC4/mu-opioid, membrane potential fluorescence; activity change, negative = inhibition, % at 10 µM; 920 tested, 61% active;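 active means rise or fall in signal beyond 3 SD of buffer-only wells in both replicate plates, either sign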;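 further: integrated kinetic ratio of fluorescence range over baseline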
HEK293 MPD ctr 2-1: parental HEK293 nonspecific activity of TRPC6 inhibitors, second screen; shares compounds with TRPC6 inhibitor; parental HEK293 membrane potential dye fluorescence; maximal acetylcholine challenge after compound addition; signal change vs control, % at 10 µM; 920 tested, 31% active; AID 2779;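 active means membrane potential signal moving either way by over 3 SD of the maximum-effect control, in both duplicate plates, meaning non-specific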
HEK293 MPD ctr-1: checks TRPC6 inhibitor effects in parental HEK293 cells. parental HEK293 membrane potential dye fluorescence. shares compounds with TRPC6 inhibitor. 920 tested, 60% active. membrane potential signal change, % at 10 µM;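 active means membrane potential signal shifting up or down by more than 3 SD of buffer-only wells, on both duplicate plates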
HEK293 MPD ctr-2: parental HEK293 nonspecific activity of TRPC6 modulators; shares compounds with TRPC6 inhibitor; membrane potential dye fluorescence; membrane potential signal change, % at 10 µM; 2,400 tested, 51% active;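 active means membrane potential signal moves up or down beyond 5 SD from buffer-only wells, on both duplicate plates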
HEK293 MPD ctr 2-2: second counter-screen for TRPC6 modulators: effect in parental HEK293 cells | shares compounds with TRPC6 inhibitor | membrane potential dye fluorescence; after compound, maximal acetylcholine stimulation | inhibition, % at 10 µM | 2,400 tested, 14% active | AID 488926;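 active means membrane potential signal drops by more than 5 SD from the mean control signal, in both duplicate plates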;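 further: plate controls were acetylcholine ECmax control wells for no effect and buffer only wells for full effect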
TRPC4/MOR mod: selectivity of TRPC6 modulators against mouse TRPC4; shares compounds with TRPC6 inhibitor; HEK293 TRPC4/mu-opioid, membrane potential fluorescence; percent change from control (negative = decrease, positive = increase), % at 10 µM; 2,400 tested, 69% active; AID 488927;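 active means membrane potential signal moved up or down beyond 5 SD of buffer control wells, in both duplicate plates, actives on both sides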;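 further: plate controls were assay buffer wells for no effect and DAMGO maximal-effect wells for full effect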
TRPC4/MOR inh 2: mouse TRPC4 off-target activity of TRPC6 modulators, second screen | inhibition, % at 10 µM | 2,400 tested, 55% active | shares compounds with TRPC6 inhibitor | AID 488928 | HEK293 TRPC4/mu-opioid, membrane potential dye fluorescence; stimulated with maximal-effect DAMGO;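 active means drop in membrane potential signal beyond 5 SD of the control wells in both duplicate plates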;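 further: TRPC4 counter screen for TRPC6 hits run under conditions tuned for TRPC6 not TRPC4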
TRPC6 block conf: confirmation of mouse TRPC6 inhibitors; 3,300 tested, 43% active; shares compounds with TRPC6 inhibitor; inhibition, % at 10 µM; HEK293-TRPC6, membrane potential dye, ACh-evoked depolarization;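 active means fluorescence ratio falls more than 5 SD below the full-stimulation control mean, in both duplicate runs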;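 further: integrated fluorescence ratio of peak minus minimum over baseline after agonist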
TRPC6 act confirm: mouse TRPC6 activator confirmation; activation, % at 10 µM; HEK293-TRPC6 membrane potential dye fluorescence, FDSS; 2,800 tested, 11% active; shares compounds with TRPC6 inhibitor; AID 488961;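 active means ratio signal rise beyond 5 SD above unstimulated control wells' mean, seen in both duplicate runs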;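 further: plate controls were buffer EC0 wells for no effect and acetylcholine ECmax response for full effect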
* hit, by the source's call; i = inactive; x = no result shown. This is a sample that favours compounds with a hit; in the whole collection about 2.3% have one here.

SMILES	TRPC6 act	TRPC4 inh	TRPC4 act	TRPC6 inhibitor	TRPC4 potent	HEK293 MPD ctr-2	HEK293 MPD ctr 2-2	TRPC4/MOR mod	TRPC4/MOR inh 2	TRPC6 block conf	TRPC6 act confirm	others
Cc1c(NC(=O)Nc2cccc(C(F)(F)F)c2)c(=O)n(-c2ccccc2)n1C	i	i	i	i	i	x	x	x	x	x	x
O=C(Nc1cccc(O)c1)c1c(O)c2ccccc2[nH]c1=O	i	i	i	i	i	x	x	x	x	x	x
COCCNC(=O)C1=C(N)C(C(=O)Nc2ccc(C)c(S(=O)(=O)N3CCCCC3)c2)SC1=Nc1ccc(C)cc1C (centres undefined)	i	i	i	i	i	x	x	x	x	x	x
COC(=O)Cc1c[nH]c2cccc(OCC(O)CN(Cc3ccccc3)C(C)C)c12 (centres undefined)	i	i	i	-7.2*	i	x	x	x	x	i	i	TRPC4 sel inh 2=72%*;TRPC4 spec=0.3%*;HEK293 MPD ctr 2-1=i;HEK293 MPD ctr-1=i
Cc1sc2ncnc(OCC(=O)N3CCN(C(=O)c4ccco4)CC3)c2c1C	i	x	i	i	i	x	x	x	x	x	x
CCCCNC(=O)c1cc2c(=O)n3cccc(C)c3nc2n(Cc2ccncc2)c1=N	i	i	i	-6.7*	i	x	x	x	x	i	i	TRPC4 sel inh 2=i;TRPC4 spec=-20%*;HEK293 MPD ctr 2-1=i;HEK293 MPD ctr-1=-341%*
CCCC[C@@H]1CNCCN1CCc1cccc(F)c1	i	i	i	i	i	x	x	x	x	x	x
CCOC(=O)c1c(-c2ccccc2)oc2cc(CN(C)C)c(O)c(CN(C)C)c12	i	i	i	-7.7*	i	x	x	x	x	i	i	TRPC4 sel inh 2=i;TRPC4 spec=i;HEK293 MPD ctr 2-1=270%*;HEK293 MPD ctr-1=i
CN1CCN(c2ccc([N+](=O)[O-])cc2C(=O)Nc2ccccc2)CC1	i	i	i	-5.3*	i	i	i	i	i	i	i
CCc1ccc(N=C2N=C(N)c3ccccc32)cc1	i	i	i	-7.8*	i	x	x	x	x	71%*	i	TRPC4 sel inh 2=28%*;TRPC4 spec=-21%*;HEK293 MPD ctr 2-1=i;HEK293 MPD ctr-1=-465%*
CC(C)CN1CCC(Oc2cccc(C(=O)NCCc3ccccc3)c2)CC1	i	i	i	i	i	x	x	x	x	x	x
COCCCNCCCCOc1c(Cl)cc(C)cc1Br	i	i	i	i	i	x	x	x	x	x	x
Cc1cc(C)nc(/N=C(\N)Nc2ccc(F)c([N+](=O)[O-])c2)n1	i	i	i	-6.4*	i	-185%*	i	-25%*	32%*	i	i
S=C1Cc2ccccc2N1	i	i	i	i	i	x	x	x	x	x	x
O=C(NCC(=O)N1CCCCCC1)c1ccc(Br)cc1	i	i	i	i	i	x	x	x	x	x	x
Cc1ccc(C[n+]2cc(-c3ccc(Cl)cc3)n3c2CCC3)cc1	i	-7*	i	-5.6*	i	-96%*	i	-18%*	30%*	i	i
CCc1nnc(NC(=O)CCC(=O)NC2CCCCCCC2)s1	i	i	i	i	i	x	x	x	x	x	x
CC1CCCN(CCCNC(=O)c2coc3nc4ccccc4nc23)C1 (centres undefined)	i	i	i	i	i	x	x	x	x	x	x
O=C(CCl)N1CCN2C(=O)c3ccccc3C12c1ccc(Cl)cc1 (centres undefined)	i	i	i	i	i	x	x	x	x	x	x
COC(=O)c1ccc(NC(=O)CSc2nnc(-c3cccnc3)o2)cc1	i	i	i	i	i	x	x	x	x	x	x
CCOC(=O)c1[nH]n(-c2ccc(Cl)cc2)c(=O)c1C	i	i	i	-7.8*	i	x	x	x	x	i	i	TRPC4 sel inh 2=i;TRPC4 spec=i;HEK293 MPD ctr 2-1=i;HEK293 MPD ctr-1=i
CC(Sc1ccc(Cl)cc1)C(=O)N(C)CC(=O)Nc1ccc(N2CCOCC2)cc1 (centres undefined)	i	i	i	i	i	x	x	x	x	x	x
CCN(c1ccc(NC(=O)c2ccc(Cl)nc2)cc1)C(C)C	i	i	i	-6.5*	i	i	i	i	i	i	i
CCOC(=O)c1cnc2c(C(=O)OC)cccc2c1NCCN1CCOCC1	i	i	i	-5*	i	137%*	i	20%*	47%*	48%*	x
COc1ccc2ccccc2c1CNC(C)CCc1ccccc1 (centres undefined)	i	i	i	-7.8*	i	x	x	x	x	53%*	x	TRPC4 sel inh 2=34%*;TRPC4 spec=90%*;HEK293 MPD ctr 2-1=i;HEK293 MPD ctr-1=56%*
C[C@H](NC(=O)C1CCN(S(=O)(=O)c2ccccc2)CC1)C(=O)NCc1ccc(Cl)cc1Cl	i	i	i	i	i	x	x	x	x	x	x
O=C(CSc1ncc(-c2ccccc2)n1CC1CCCO1)N1CCCCC1 (centres undefined)	i	i	i	-6*	i	100%*	i	13%*	i	i	x
CCC(C)(C)NC(=O)C(c1ccc(C)o1)N(Cc1cccs1)C(=O)Cn1nnc2ccccc21 (centres undefined)	15*	i	i	i	i	342%*	i	80%*	i	i	99%*
Cc1cc(C)n(-c2ccc(C(F)(F)F)cc2[N+](=O)[O-])n1	i	i	i	-5.3*	i	i	i	9.5%*	i	i	i
NCCC(=O)N1c2ccccc2Sc2ccccc21	i	i	i	i	i	x	x	x	x	x	x

Compound activity from PubChem BioAssay.
